Compound activity deposited in PubChem by Broad Institute.
Hits are enriched below; roughly 3% of the tested compounds scored in any of these assays.
SIRT5 inh: SIRT5 desuccinylase inhibitors, primary screen, biochemical, fluorescence imaging, single point, set 5. AID 652115, 2013. Purified SirT5, succinyl-peptide AMC, trypsin-coupled fluorescence. hit rate 1.1% among 330,000. NAD-dependent protein deacylase sirtuin-5, mitochondrial (Homo sapiens), Q9NXA8. inhibition, % at 15 µM; in the data active = inhibition above about 15%
Target sequence (Q9NXA8 whole entry, looked up): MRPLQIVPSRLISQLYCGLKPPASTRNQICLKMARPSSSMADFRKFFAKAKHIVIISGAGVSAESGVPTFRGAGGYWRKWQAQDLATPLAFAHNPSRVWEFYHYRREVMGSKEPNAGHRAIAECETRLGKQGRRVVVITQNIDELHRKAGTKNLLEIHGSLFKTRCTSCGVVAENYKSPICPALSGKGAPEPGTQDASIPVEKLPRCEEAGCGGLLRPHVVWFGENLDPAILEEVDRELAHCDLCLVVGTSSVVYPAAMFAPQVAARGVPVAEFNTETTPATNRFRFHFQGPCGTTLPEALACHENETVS
S100A4 MyoIIA: inhibitors of S100A4-myosin IIA peptide binding, primary screen, biochemical, fluorescence polarization, TAMRA-MyoIIA peptide; Protein S100-A4 (Homo sapiens), P26447; inhibition, % at 10.7 µM; hit rate 0.14% among 360,000;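 active = mean inhibition of at least 70% across replicates, with every replicate also reaching that level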
Target sequence (P26447 whole entry, looked up): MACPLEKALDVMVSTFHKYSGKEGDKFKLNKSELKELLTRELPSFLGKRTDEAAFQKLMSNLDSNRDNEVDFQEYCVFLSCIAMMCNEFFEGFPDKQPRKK
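Assay system: human S100A4 monomer with TAMRA-labelled myosin IIA peptide / Buffer or medium: Calcium-containing HEPES buffer, pH 7.2 / Reagent: TAMRA-labelled myosin IIA heavy-chain peptide probe, 5 nM / Compound: one dose per compound / Timing: polarization read 5 min after assay mix addition, stable 5–60 min / Benchmarks: neutral control DMSO, positive control TFP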
Statin myotox sup: suppressors of statin myotoxicity in C2C12 myotubes, primary screen, cell-based, single point, plate reader; C2C12 myotubes + simvastatin, ATP luminescence, 48 h; scaled: DMSO 0, geranylgeraniol control 100; rescue of ATP level, % at 7.49 µM; hit rate 0.78% among 330,000;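 active = mean ATP rescue above about 67%, or every replicate alone reaching that limit, limit read from the data, passing the limit was not always enough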;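 note: myotubes were challenged with 10 µM simvastatin during compound exposure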
Ecoli rRNA inh: reduced GFP signal of wild-type E. coli, primary screen, bacterial rRNA inhibitor project, GFP/RFP fluorescence, OD600, single point | E. coli WT GFP vs humanized-ribosome RFP mutants, 24 h; hits give low values; DMSO median 0, no signal -100 | GFP signal change (wild-type ribosome), % (concentration not given with the values) | hit rate 1.6% among 350,000 | AID 720706, 2013;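 active = significant combined selectivity score with lowered wild-type GFP, culture density cut under 30%, mutant RFP and density less affected; inactive = any of these conditions unmet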
Cneo AK release: Cryptococcus neoformans cell lysis inducers, primary screen, AK release luminescence, single concentration. C. neoformans lysis, adenylate kinase release luminescence, 4 h; normalised: neutral wells 0, clomiphene wells 100. hit rate 0.2% among 360,000. lysis activity, % at 15 µM;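 active = mean lysis activity across replicates of at least 80%, whatever share of replicates individually reach that level; inactive = mean lysis activity below 80%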
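read-out = cell lysis signal | test system = log-phase Cryptococcus neoformans yeast cells | input = cells at 5 × 10^6 per mL | medium = fresh YPD growth medium | signal = luminescent adenylate kinase detection reagent | timing = 4 h at 37 °C static, read 1 h later | dosing = single dose | controls = Clomiphene as positive lysis control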
PGC1a acetyl inh: inhibitors of PGC1a acetylation signal, primary screen, cell-based, U2OS, AlphaScreen, inhibitor mode; AlphaScreen anti-acetyl-lysine; with virally co-expressed GCN5 acetyltransferase; inhibition, % at 15.6 µM; hit rate 0.17% among 350,000;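 active = every replicate shows inhibition of at least 40%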
Hits are given with their value; . = inactive; / = not tested or not shown.

SMILES	SIRT5 inh	S100A4 MyoIIA	Statin myotox sup	Ecoli rRNA inh	Cneo AK release	PGC1a acetyl inh
COc1cc(/C=C/C(=O)OCC(=O)NC(C)c2ccccc2)cc(OC)c1OC (stereo not drawn)	/	.	.	-13.3	.	.
CCOC(=O)c1sc(CS(=O)(=O)c2ccc(Cl)cc2)nc1C	.	.	.	.	/	.
Cc1ccc(CSc2[nH]c(=O)ncc2C)cc1	.	.	.	-19	.	.
C[C@H](CO)N1C[C@H](C)[C@H](CN(C)S(=O)(=O)c2ccc(F)cc2)Oc2ccc(NS(=O)(=O)c3ccc(F)cc3)cc2CC1=O	.	.	.	.	.	.
CCCCCCOc1ccc(C(CC(N)=O)C(=O)O)cc1 (stereo not drawn)	.	.	107.2	.	.	.
COCC#Cc1cnc2c(c1)C(=O)N([C@@H](C)CO)C[C@@H](C)[C@@H](CN(C)C(=O)Cc1ccccc1)O2	.	.	.	.	.	.
NS(=O)(=O)c1ccc(CCNC(=O)c2cc([N+](=O)[O-])ccc2N2CCCCC2)cc1	.	.	.	-17	.	/
O=C(Nc1ccc(Cl)cc1)N[C@H]1CC[C@H](CCn2cc(C3(O)CCCC3)nn2)O[C@@H]1CO	.	.	.	.	.	.
Cc1nn(Cc2c(F)c(F)c(F)c(F)c2F)c(C)c1NC(=O)c1nn(C)cc1Br	.	.	.	.	.	/
CSc1ccc(S(=O)(=O)Nc2ccc(F)cc2)cc1	/	/	93	/	/	.
CC1(CC(=O)N/N=C/c2ccc(-c3ccc(C(=O)O)cc3)o2)OCCO1	.	.	.	.	.	.
COc1ccccc1C#Cc1ccc2c(c1)O[C@H](CN(C)Cc1ccncc1)[C@@H](C)CN([C@@H](C)CO)S2(=O)=O	.	.	.	.	.	.
O=S1(=O)c2ccc(Br)cc2OCCC2CCCCN21 (stereo not drawn)	/	.	/	-21	/	/
CC(=O)NCCCC(=O)NN1C(=S)N(Cc2ccccc2)C(=O)C1CC(=O)Nc1cccc(C)c1 (stereo not drawn)	.	.	/	-22	/	.
Cc1nc(N2CCCC2)c2nnn(Cc3ccccc3Cl)c2n1	/	/	76	/	.	.
COc1ccc(S(=O)(=O)Nc2ccc3c(c2)C(=O)N([C@H](C)CO)C[C@H](C)[C@@H](CN(C)C(=O)Cc2ccccc2)OCCCC[C@H](C)O3)cc1	.	.	/	.	.	.
Cc1ccc(-c2nc3c(Cl)cc(C(F)(F)F)cn3c2Cc2cccc(F)c2)cc1	22.4	.	.	.	.	.
CCCNC(=O)C1(C)CCCN(Cc2cccc(Oc3ccccc3)c2)C1 (stereo not drawn)	20.4	.	.	.	.	.
Oc1cccc(/C=N/Nc2cc(N3CCOCC3)nc(N3CCOCC3)n2)c1	/	/	.	/	.	.
CC[C@@]12C(=O)N(c3ccc(C)cc3)C(=O)N1[C@H](c1ccc(OC)cc1)[C@@H]1C(=O)N(C(C)(C)C)C(=O)[C@@H]12	20	.	.	.	.	.
C[C@@H]1CCCCO[C@@H](CN(C)C(=O)C2CCCCC2)[C@H](C)CN([C@@H](C)CO)C(=O)c2cc(NC(=O)c3ccncc3)ccc2O1	17	.	95	.	.	.
CO[C@H]1CN(C)C(=O)c2ccc(NC(=O)Nc3ccccc3F)cc2OC[C@H](C)NC[C@@H]1C	.	.	.	.	.	.
O=C(NCCCCNC(=O)c1ccc(Cl)s1)c1ccc(Cl)s1	/	/	108	/	.	.
c1ccc(CSc2nnc(-c3ccccn3)n2-c2ccccc2)cc1	/	/	107	/	.	.
COc1ccc(-c2nn(-c3ccccc3)cc2/C=N/NS(=O)(=O)c2ccccc2)cc1	/	/	/	/	/	.
